# S1P4 agonist = agonists of human S1P4 receptor. O95977. S1P4-expressing cell line, agonist reporter assay. activation, % at 4.98 µM. 220,000 tested, 0.35% active; in the data active = activation above about 11%;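 also: 0% = DMSO vehicle and 100% = reference agonist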
# S1P4 antagonist = blocks the human S1P4 receptor. O95977. S1P4-expressing cells, antagonist mode, reporter read-out. inhibition, % at 4.98 µM. 220,000 tested, 0.26% active; in the data active = inhibition above about 29%;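 also: 0% = wells stimulated with agonist and 100% = vehicle wells without agonist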
# NPY-Y1 PAM-ag = potentiators or agonists of human neuropeptide Y receptor Y1; P25929; NPY-Y1 expressing cells, potentiator/agonist activation; activation, % at 3.6 µM; 220,000 tested, 0.37% active; AID 1304; in the data active = activation above about 33%, passing the limit was not always enough;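 also: cells stimulated with NPY at EC10 then isoproterenol at EC100; 0% = low agonist plus stimulus and 100% = saturating agonist plus stimulus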
# NPY2 pot ag = potentiators or agonists of human neuropeptide Y receptor Y2; P49146; cells expressing NPY-Y2, potentiator/agonist read-out; activation, % at 3.6 µM; 220,000 tested, 0.45% active; in the data active = activation above about 27%;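 also: cells stimulated with NPY near EC25 plus isoproterenol at EC100; 0% = vehicle plus submaximal agonist and 100% = vehicle plus saturating agonist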
# NPY Y2 blocker = NPY-Y2 (human) receptor antagonism; NPY-Y2 expressing cells, antagonist mode; 140,000 tested, 0.99% active; AID 793; P49146; inhibition, % at 2.7 µM; in the data active = inhibition above about 17%;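 also: 0% = vehicle with agonist challenge and 100% = reference antagonist with challenge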
# NPY Y1 blocker = NPY-Y1 (human) receptor antagonism; HEK293-CNG Y1 cells, membrane potential fluorescence; NPY at EC95, then isoproterenol; P25929; 200,000 tested, 1% active; inhibition, % at 3.6 µM; AID 1040;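 active = inhibition above the campaign mean inhibition of all tested compounds plus 3 SD, cut at about 20% in these data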;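 also: 0% = DMSO wells given NPY plus isoproterenol and 100% = isoproterenol alone without NPY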
#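 Assay system: HEK293 cells with Y1 receptor plus CNG channel | Probe or stimulus: NPY (25 nM), isoproterenol (1 µM), Ro 20-1724 (25 µM) | Timing: Compound incubation 1 h at room temperature, readout 45 min post-stimulation | Measured by: Membrane-potential fluorescent dye readout | Benchmarks: High control isoproterenol alone, low control NPY with isoproterenol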
# S1P4 antag conf = confirmation of human S1P4 receptor antagonists | shares compounds with S1P4 antagonist | S1P4-expressing cell line, antagonist mode, reporter read-out | inhibition, % at 4.98 µM | 520 tested, 71% active | AID 1524; in the data active = inhibition above about 30%
# S1P1 antagonist = human S1P1 antagonism as S1P4 antagonist counter-screen | shares compounds with S1P4 antagonist | inhibition, % at 4.98 µM | cell-based S1P1 antagonist counterscreen, inhibition | 520 tested, 37% active; in the data active = inhibition above about 40%;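 also: receptor stimulated with S1P near its EC80; 0% = agonist stimulated wells and 100% = vehicle only wells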
# Target sequence (P21453 whole entry, looked up): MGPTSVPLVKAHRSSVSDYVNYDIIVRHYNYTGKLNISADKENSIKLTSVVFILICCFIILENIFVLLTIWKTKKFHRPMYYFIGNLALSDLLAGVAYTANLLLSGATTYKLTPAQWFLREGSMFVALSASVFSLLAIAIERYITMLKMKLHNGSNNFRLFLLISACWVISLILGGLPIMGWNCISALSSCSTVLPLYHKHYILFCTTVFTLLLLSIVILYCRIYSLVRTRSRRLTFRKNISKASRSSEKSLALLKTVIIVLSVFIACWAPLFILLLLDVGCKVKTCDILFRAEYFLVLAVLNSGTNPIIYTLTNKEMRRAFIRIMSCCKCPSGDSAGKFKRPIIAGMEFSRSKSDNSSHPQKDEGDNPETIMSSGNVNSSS
# * marks the source's active call; other numbers are inactive results; · = no result given. Compounds with a hit are over-represented: about 2.4% of the library has one in this group of screens.
SMILES,S1P4 agonist,S1P4 antagonist,NPY-Y1 PAM-ag,NPY2 pot ag,NPY Y2 blocker,NPY Y1 blocker,S1P4 antag conf,S1P1 antagonist
CCc1nc(N2CCN(C(=O)c3ccco3)CC2)c2c3c(sc2n1)CCCC3,-2.2,-3.4,-24.2,-25.5,4.4,1.7,·,·
Cn1nc(-c2ccc(Cl)cc2)nc2c(=O)n(C)c(=O)nc1-2,-9.2,89.6*,-18.9,-16.1,13.9,9.9,110.4*,87.7*
O=C(O)CCSc1nnc(COc2cccc3ccccc23)n1-c1cccc(Cl)c1,2.1,4.2,18.9,-14.0,·,3.5,·,·
COc1ccc(CN(C(=O)c2oc3ccccc3c2C)C2CCS(=O)(=O)C2)cc1OC (centres undefined),0.5,31.8*,-7.6,-12.1,1.9,4.2,-18.0,-1.8
COc1ccc(/C=N/NC(=O)c2nc(-c3ccccc3)cc(-c3ccccc3)n2)cc1O,1.3,-21.2,-19.2,-28.6,11.2,8.7,·,·
COc1ccc(CN2CCNC(=O)C2CC(=O)N2CCCCO2)cc1OC (centres undefined),1.3,3.2,-10.7,14.8,·,-4.1,·,·
Cc1nnc(SCCn2c(N3CCCCC3)nc3c2c(=O)n(C)c(=O)n3C)s1,0.2,-5.5,-16.1,10.0,1.0,-0.1,·,·
CC(C)NC(=O)CSCc1c(F)cccc1Cl,-1.2,57.1*,-12.7,-4.2,3.8,-1.3,-3.0,-6.5
O=[N+]([O-])c1cc(Cl)c(O)c2ncccc12,3.5,30.8*,-10.2,-11.1,·,6.8,62.4*,54.7*
O=C(Nc1ccc(F)cc1)Nc1cc(OCC(F)(F)F)cc(OCC(F)(F)F)c1,-1.1,100.2*,65.5*,53.6*,-3.1,-14.4,110.4*,-28.6
O=C(/C=C/c1ccc([N+](=O)[O-])cc1)c1cccnc1,1.0,34.4*,1.0,-6.6,12.9,-0.3,79.3*,52.0*
O=C(NCc1cccnc1)/C(=C/c1ccc(-c2cccc(Cl)c2)o1)S(=O)(=O)c1ccccc1,0.3,64.8*,-45.6,-18.5,5.8,11.4,105.2*,71.8*
Cc1n[nH]c(=S)n1/N=C/c1ccc(OCc2ccc(Cl)cc2Cl)cc1,1.8,-9.4,18.8,7.6,11.8,0.8,·,·
CC(NC(=O)CN(c1cccc(C(F)(F)F)c1)S(=O)(=O)c1ccc(Cl)c([N+](=O)[O-])c1)c1ccccc1 (centres undefined),0.1,44.4*,74.5*,50.3*,-1.5,-8.9,87.3*,52.9*
Cc1ccnc(N2C(=O)c3cccc4c([N+](=O)[O-])ccc(c34)C2=O)c1,1.3,105.4*,6.9,-6.0,2.3,1.3,115.3*,133.1*
COc1ccccc1-n1c(-c2ccccc2)c[nH]c1=S,0.7,8.5,2.3,4.9,·,-2.0,·,·
C=CCN1C(=O)N(c2ccc(F)cc2)C(=O)C1CC(=O)Nc1ccc(Cl)cc1 (centres undefined),-0.6,-12.7,23.7,14.4,·,·,·,·
CCOc1ccc(NC(=O)Nc2cc(OCC(F)(F)F)cc(OCC(F)(F)F)c2)cc1,-2.4,90.3*,10.8,16.3,-5.9,-5.4,112.8*,-25.6
O=C1c2cccc3c([N+](=O)[O-])ccc(c23)C(=O)N1Cc1cccnc1,2.1,72.1*,21.6,-0.2,·,3.5,95.3*,42.2*
NS(=O)(=O)c1ccc(N2N=C(c3ccccc3)CC2c2cccc(F)c2)cc1 (centres undefined),10.8,-13.8,-13.7,2.4,7.6,4.8,·,·
Cc1nccn1CCCN1C(=O)OC2(CCCCC2)C1(C)O (centres undefined),-2.9,31.9*,-7.2,-3.1,1.5,-2.5,1.9,-0.3
O=C1CC(N2CCN(c3ncccn3)CC2)C(=O)N1CCc1ccccc1 (centres undefined),-0.5,-20.4,6.5,3.5,·,3.3,·,·
CCn1c(Cl)c(C=O)s/c1=N\S(=O)(=O)c1ccccc1,-3.3,87.8*,7.5,-4.9,·,·,120.1*,118.6*
CC(C)(C)c1ccc(C(O)CCCN2CCC(C(O)(c3ccccc3)c3ccccc3)CC2)cc1 (centres undefined),-1.1,32.6*,-21.1,-25.8,4.9,8.9,6.4,-5.6
COCCOC(=O)c1c(C)oc2ccc(NS(=O)(=O)c3ccccc3)cc12,-1.9,-6.8,-3.1,-13.3,5.3,0.2,·,·
O=C(CCn1cnc2ccccc21)N=Nc1c(O)[nH]c2ccccc12,-0.7,10.5,-8.8,-23.8,·,·,·,·
CCCN1Cc2cccc(C(=O)N3CCN(c4ccc(OC)cc4)CC3)c2C1=O,-0.5,-6.0,5.6,-3.8,·,-4.4,·,·
